Assay outcomes deposited in PubChem by several laboratories.
Tb hexokinase: blocks Trypanosoma brucei hexokinase 1 activity. recombinant TbHK1, G6PDH-coupled NADH A340. inhibition, % at 10 µM. hit rate 0.11% among 220,000;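 active = inhibition of 50% or more in the single-dose primary screen; inactive = inhibition below 50%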
PHOSPHO1 block: blocks human PHOSPHO1 phosphatase activity; Q8TCT1; recombinant PHOSPHO1, absorbance phosphatase assay; inhibition, % at 13.3 µM; hit rate 1.1% among 290,000; AID 1565; in the data active = inhibition above about 60%
Target sequence (Q8TCT1 whole entry, looked up): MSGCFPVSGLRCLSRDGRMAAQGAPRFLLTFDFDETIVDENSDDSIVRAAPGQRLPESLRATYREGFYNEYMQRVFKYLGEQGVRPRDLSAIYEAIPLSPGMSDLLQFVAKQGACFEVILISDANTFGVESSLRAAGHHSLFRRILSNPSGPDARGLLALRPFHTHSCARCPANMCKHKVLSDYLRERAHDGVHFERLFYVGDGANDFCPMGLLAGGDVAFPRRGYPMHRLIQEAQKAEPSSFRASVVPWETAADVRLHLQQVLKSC
EP2 modulator: modulates human prostaglandin E2 receptor EP2 signaling; hit rate 0.83% among 260,000; EP2-expressing cells, cAMP HTRF FRET, PGE2 co-stimulation; P43116; induction, % at 25 µM;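 active = compounds whose cAMP rise, as percent of the full-agonist control response, exceeds 60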;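 also: rat C6 glioma line stably carrying human EP2 under a CMV promoter; the protocol text gives 20 µM as final concentration; 100% = response of wells given 1 µM PGE2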
Target sequence (P43116 whole entry, looked up): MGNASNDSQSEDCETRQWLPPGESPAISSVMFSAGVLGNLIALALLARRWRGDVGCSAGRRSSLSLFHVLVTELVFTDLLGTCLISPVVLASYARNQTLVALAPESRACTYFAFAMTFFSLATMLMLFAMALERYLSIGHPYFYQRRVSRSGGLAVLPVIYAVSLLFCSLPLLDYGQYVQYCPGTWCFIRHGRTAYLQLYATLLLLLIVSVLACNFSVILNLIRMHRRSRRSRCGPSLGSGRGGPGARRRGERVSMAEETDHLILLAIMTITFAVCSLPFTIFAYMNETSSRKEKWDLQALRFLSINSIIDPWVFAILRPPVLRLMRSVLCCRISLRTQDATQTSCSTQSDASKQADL
EP2 antag: EP2 receptor (human) inhibition | P43116 | C6 glioma cells expressing human EP2, cAMP TR-FRET; cells stimulated with saturating PGE2 | inhibition, % at 25 µM | hit rate 0.52% among 260,000;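 active = percent inhibition above 40 after rounding to a whole number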;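 also: rat C6 glioma host cells with rolipram phosphodiesterase inhibitor present; the protocol text gives 20 µM as final concentration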
HKDC1 inh: inhibitors of human hexokinase HKDC1. hit rate 0.16% among 340,000. recombinant HKDC1, G6PDH/diaphorase resazurin coupled fluorescence. Q2TB90. inhibition, % at 20 µM;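 active = inhibition above about 35% when tested at 20 µM, limit read from the data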;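 also: plate controls were DMSO wells with enzyme for no effect and DMSO wells lacking enzyme for full effect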
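test system = in-house recombinant HK5 (HKDC1) enzyme | amount = HKDC1 at 5 µg/mL | control set = DMSO-enzyme wells negative, buffer-substituted wells positive | compound = one dose of 20 µM, 1% DMSO | schedule = reaction time 90 min, room temperature, protected from light | technique = resorufin fluorescence at 613 nm | reagent = glucose with 1 mM ATP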
PfG6PD inh: PfG6PD (Plasmodium falciparum) enzyme inhibition; PfGluPho enzyme, NADPH resazurin-diaphorase fluorescence; inhibition, % at 20 µM; hit rate 0.78% among 350,000;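 active = inhibition reaching at least a set limit at 20 µM in the primary screen, cut at about 59% in these data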;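 also: 0% = DMSO wells with substrate and 100% = DMSO wells lacking glucose-6-phosphate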
Starred values were filed as active, the others as inactive; . = no result given. Hits are enriched below; roughly 2.5% of the tested compounds scored in any of these assays.

SMILES	Tb hexokinase	PHOSPHO1 block	EP2 modulator	EP2 antag	HKDC1 inh	PfG6PD inh
Cc1ccc(-c2cc(N)c(=O)n(CC(=O)NC3CCCCC3C)n2)o1 (stereo not drawn)	.	.	-11.0	11.4	.	.
Cc1ccc(N2CCCC2=O)cc1S(=O)(=O)Nc1cccc(N2CCCC2=O)c1	.	.	-15.4	2.0	.	.
Cc1cc(C)c2cc(C(c3nnnn3C3CCCCC3)N3CCCc4ccccc43)c(=O)[nH]c2c1 (stereo not drawn)	.	.	71.4*	7.9	.	.
CCC(=O)N1CCN(c2ccc(NC(=O)c3ccc([N+](=O)[O-])o3)cc2)CC1	-8.2	-0.2	-36.9	45.9*	-1.5	11.1
CCCS(=O)(=O)N1CCC[C@@H](Cn2nc(-c3cccs3)ccc2=O)C1	.	.	-32.1	.	.	.
NC(=O)c1cc(C(=O)c2ccc(Cl)cc2Cl)c[nH]1	-2.3	64.3*	-25.7	9.3	1.6	-7.7
CCOC(=O)C1CCN(C(c2cc3cccc(C)c3[nH]c2=O)c2nnnn2C(C)(C)C)CC1 (stereo not drawn)	.	.	4.1	18.6	.	.
CC[n+]1c(/C=C/N(C)c2ccccc2)n(-c2ccccc2)c2ccc(-c3nc4ccccc4s3)cc21	.	-154.8	.	.	22.3	75.3*
COc1ccc(NC(=O)c2sccc2-n2cccc2)cc1	-3.5	12.2	15.0	0.3	5.1	-0.9
CCOc1ccc(NC(=S)N(CCCO)Cc2cc3ccc(C)cc3[nH]c2=O)cc1	.	.	-7.6	9.6	.	.
CCOC(=O)CSc1nnc(COc2ccccc2)n1CC	.	.	24.4	14.7	.	.
COc1ccc(C2(NC(=O)CCn3nc(C)cc3C)CCCCC2)cc1	.	.	-47.4	4.2	.	.
CCn1cncc1CN(CCCn1ccnc1)CC1CC=CCC1 (stereo not drawn)	.	.	16.2	7.4	.	.
CC(=O)C(=Cc1ccc(C(=O)O)cc1)C(C)=O	-3.3	19.5	-15.5	5.9	-7.4	1.0
CN1CCN(C(=O)CCCN2C(=O)/C(=C/c3ccccc3)SC2=S)CC1	.	23.7	.	.	1.4	-3.8
C=CCc1cc(CN2CCC(NC(C)=O)(c3ccccc3F)CC2)cc(OC)c1O	.	.	-58.3	8.0	.	.
CCOc1ccccc1CN1C(=O)C2(OCCO2)c2ccccc21	.	40.1	.	.	-1.0	5.2
CC1(C)CC(N(Cc2ccccc2)Cc2cnc[nH]2)CC(C)(C)N1	.	.	2.2	6.3	.	.
Cc1ccc(N2CCCC2=O)cc1S(=O)(=O)NC1(c2ccccc2)CC1	.	.	-2.7	9.8	.	.
COc1ccc(C(=O)n2c(=O)n(C(C)C)c3ncccc32)cc1	.	.	20.0	6.8	.	.
CCOc1ccc(-c2nc(=S)[nH][nH]2)cc1	0.4	100.3*	-28.8	11.2	6.0	20.2
Oc1ccc(Cn2c(-c3ccc(O)cc3)nc3ccccc32)cc1	.	.	20.6	46.6*	.	.
Cc1nc(N2CCCCC2)c2sc(=S)n(C)c2n1	-8.2	14.1	19.2	5.2	-4.4	1.1
Cc1sc2ncnc(NCC3CCCO3)c2c1C (stereo not drawn)	-2.2	60.1*	-9.9	10.4	-4.8	-11.9
CCn1c2ccccc2c2cc(NC(=O)CSc3nnc(-c4ccccc4OC)n3N)ccc21	-5.0	78.5*	-22.7	12.1	4.3	1.5
SMILES	Tb hexokinase	PHOSPHO1 block	EP2 modulator	EP2 antag	HKDC1 inh	PfG6PD inh
O=C(/C=C/c1ccc(Cl)cc1)c1ccc([N+](=O)[O-])o1	.	.	.	.	53.9*	53.1
Cc1ccc(C(=O)CSc2nc3cc(S(=O)(=O)N4CCOCC4)ccc3o2)cc1	-4.0	68.0*	8.0	10.2	-3.7	20.8
CC1=C(C(=O)Nc2ccccc2)C(c2ccc3c(c2)OCO3)NC(=O)N1 (stereo not drawn)	.	.	9.2	10.8	.	.
CCN(CC)Cc1c(C(=O)N/N=C/c2cccc3ccccc23)nnn1-c1nonc1N	.	17.4	.	.	-0.2	2.0
CCOC(=O)Cc1csc(SCn2nnc3ccccc3c2=O)n1	-4.7	38.7	6.6	2.7	-2.8	-5.3
COc1ccc2[nH]c(=S)[nH]c2c1	30.3	91.7*	-12.8	12.8	0.9	-8.0
CCOC(=O)c1sc(-c2ccc(OC)cc2)cc1NC(C)=O	7.1	-1.5	12.7	40.1*	-2.4	8.7
CCCCN(C(=O)c1cccc2c(=O)c(C)c(-c3ccccc3)oc12)c1ccccc1	2.7	-5.1	63.7*	-0.6	1.2	-9.8
O=C(COc1ccc2nsnc2c1)NCc1nc(-c2ccccc2)no1	.	.	-50.9	50.1*	.	.
CCNC(=S)N(CCN(C)C)Cc1cc2cc(CC)ccc2[nH]c1=O	.	.	63.5*	9.2	.	.
Cc1cc(C)nc(Nc2n[nH]c(-c3ccc(N)cc3)n2)n1	-1.4	-10.7	25.6	8.7	-1.9	-8.4
C=CCNC(=O)[C@H]1C=CCN1C(=O)c1ccccc1F	.	.	-3.5	.	.	.
O=C(Nc1ccccc1N1CCCCC1)c1ncoc1-c1ccc(F)cc1	-4.2	7.1	63.4*	8.6	3.8	9.4
CCOCCCNCc1ccc(OCC(=O)N2CCOCC2)c(OC)c1	-1.7	60.0*	-6.3	11.1	-0.2	1.6
C=CCn1c(-c2ccccc2)ccc(C#N)c1=O	-1.3	-0.7	64.1*	3.8	-0.1	4.6
Cc1ccc(NC(=O)Cn2ncc3c([nH]c4ccccc43)c2=O)cc1Cl	.	62.9*	.	.	-3.7	5.8
Oc1ccc(/C=N/Nc2cccc3cccnc23)c(O)c1	-6.8	-17.3	-16.2	50.9*	-1.9	38.5
Nn1c(SCc2ccc(Br)cc2)nnc1-c1ccccn1	1.1	38.5	-35.5	10.8	-6.2	1.4
COc1cc(/C=C2\N=C3CCCCCN3C2=O)ccc1O	-15.7	67.2*	7.5	10.5	2.2	-7.2
CC(=O)c1sc(C(=O)O)c(-c2ccco2)c1-c1ccco1	-9.1	38.6	-35.9	42.9*	5.9	20.2
N#CCCN1CCN(C(=S)c2ccc(-c3ccc(Cl)c(Cl)c3)o2)CC1	-20.1	67.4*	-60.4	11.5	9.8	32.6
NC(=S)N/N=C/c1ccc(-c2cc(Cl)cc(Cl)c2)o1	-22.8	-12.2	6.3	5.7	-3.5	25.1
CCOC(=O)c1ccc2c(c1)nc(SCC(=O)c1cc3ccccc3o1)n2CC	-19.1	89.9*	-36.7	7.1	5.0	6.0
CN(C)CC1CC/C(=C\c2ccc(O)cc2)C1=O (stereo not drawn)	.	.	.	.	6.6	61.3*
COc1cccc2c1C(=N)c1c(O)c3c(c(O)c1C2=O)C[C@](O)(C(C)=O)C[C@@H]3O[C@@H]1C[C@H](N)[C@@H](O)[C@H](C)O1	.	.	-116.3	128.2*	.	.
COc1cc(/C=C2\SC(=S)N(NS(=O)(=O)c3ccccc3)C2=O)ccc1O	-18.8	3.7	10.1	16.3	4.6	-25.4
CCSc1nc2sc3c(c2c(=O)n1C)CCCC3	.	.	60.8*	6.8	.	.
COc1cc(C(=O)Nc2nc(C)c(C(=O)Nc3ccc4c(c3)CCC4)s2)cc(OC)c1OC	.	.	-6.7	15.3	.	.
